ROMK mod: modulates human ROMK potassium channel activity | P48048 | Tet-inducible ROMK, thallium flux fluorescence; actives lie on both sides | B-score at 10 µM | 2% of 130,000 active;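 active means signal ratio slope over the read window, or its plate-corrected B-score, at least 3 SD from the plate mean, either direction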;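 further: B-score of the F/F0 ratio slope over 7 to 12 s after thallium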
Target sequence (P48048 whole entry, looked up): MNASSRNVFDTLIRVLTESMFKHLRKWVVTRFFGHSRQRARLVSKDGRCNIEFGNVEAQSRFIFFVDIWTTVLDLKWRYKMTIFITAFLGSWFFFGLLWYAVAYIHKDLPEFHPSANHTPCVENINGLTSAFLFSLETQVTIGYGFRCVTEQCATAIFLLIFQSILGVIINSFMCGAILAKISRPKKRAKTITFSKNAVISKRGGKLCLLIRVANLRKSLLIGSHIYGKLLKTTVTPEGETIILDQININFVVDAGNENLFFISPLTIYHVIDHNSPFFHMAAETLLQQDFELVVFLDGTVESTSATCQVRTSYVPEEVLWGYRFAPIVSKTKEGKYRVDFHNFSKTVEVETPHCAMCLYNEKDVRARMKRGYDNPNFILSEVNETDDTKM
Pf gametocyte: P. falciparum stage V gametocyte viability inhibition | P. falciparum stage V gametocytes, ATP luminescence, 24 h | inhibition, % at 10.9 µM | 0.065% of 150,000 active | AID 743093;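 active means inhibition above the mean plus 3 SD of compounds within the control limits, set per campaign, cut at about 38% in these data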;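 further: 0% = DMSO wells and 100% = medium only without gametocytes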
Biofilm kill mix: mixture kills Candida albicans biofilm cells. C. albicans biofilm persisters + clotrimazole, fluorescence viability; primary screen in compound mixtures of four per well. inhibition, % at 7.6 µM. 0.02% of 120,000 active. AID 1242;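 active means inhibition above 30.3% in the primary screen of four-compound pools, then above 30% when the compound was retested; inconclusive means passed the primary limit but could not be retested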;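 further: compounds exposed to preformed 24 h biofilms for 48 h; 0% = untreated biofilm control and 100% = clotrimazole plus chlorhexidine kill blank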
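Test system: C. albicans biofilms. Buffer or medium: RPMI/MOPS medium, pH 7.0. Timing: 48 h compound exposure at 37 °C. Technique: Alamar Blue fluorescence. Evaluation: percent inhibition of biofilm viability.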
ROMK retest: retested hit modulating human ROMK potassium channel | shares compounds with ROMK mod | ROMK thallium flux, fluorescence ratio; stronger effect = lower value | normalized thallium flux (F/F0 slope) at 10 µM | 54% of 3,000 active;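 active means Flux at 10 µM at least 3 SD below or above vehicle control mean in one or both replicates; inconclusive means no clear call, values can overlap the other calls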
* = called active by the depositor; u = inconclusive; x = no result shown. Only a selection was taken, and hits are over-represented in it overall.

SMILES	ROMK mod	Pf gametocyte	Biofilm kill mix	ROMK retest
CC(/C=N/NC(=O)c1nn(C)c(C)c1Br)=C\c1ccccc1	x	10.0	14.0	x
COc1ccc(C(=O)C(CCC(CNC(C)(C)C)C(=O)c2ccc(OC)cc2)CNC(C)(C)C)cc1 (centres undefined)	x	3.8	-6.2	0.066*
CC(C)(C)OC(=O)C[C@@H]1C/C=C\C[C@H](CC(=O)NCCO)C(=O)NC[C@H](c2ccccc2)OC1=O	x	15.2	x	x
CC(=O)Nc1sc(N/N=C/c2ccccc2)nc1-c1ccc(C)cc1	x	5.5	27.2	0.072
CN(c1ccccc1C(=O)N1CCN(Cc2ccc3c(c2)OCO3)CC1)S(C)(=O)=O	-0.332	-2.4	21.1	x
O=[N+]([O-])c1ccc2c(c1)nc1n2CCN(c2ccccc2)C1	x	11.2	22.2	0.0724
O=C(C[C@H]1C(=O)N(CCc2ccccc2)C[C@@H]1Cc1ccccc1)Nc1ccccc1	x	1.0	x	x
Cc1c(/C(O)=C2/C(=O)C(=O)N(CCN(C)C)C2c2ccc(C(C)C)cc2)cnn1-c1ccccc1 (centres undefined)	x	4.2	25.5	x
Nc1c(Cl)cc(-c2cn(CCC(=O)O)c(-c3ccncc3)n2)cc1Cl	x	-8.1	x	x
CCOC(=O)c1c(C)[nH]c(C(=O)COC(=O)c2ccc(O)cc2)c1C	x	11.7	16.0	x
CCOC(=O)COc1cccc2c(=O)n(CC(N)=O)ccc12	0.132	19.4	10.7	x
Cc1ccc(OCCCC(=O)NC(C)c2ccccc2)cc1 (centres undefined)	3.22*	9.9	x	0.0924
COc1ccc(CCNC(=O)C2CC3Cn4c(nc5ccccc54)C3N2c2ccccc2)cc1 (centres undefined)	x	-1.1	x	x
Cn1nnnc1N=N/C(=N/Nc1ccccc1)c1ccccc1	x	-11.7	13.8	x
O=C(CN(Cc1cccs1)C(=O)c1csnn1)NC1CCCC1	x	x	3.8	x
COC(=O)C(C(=O)OC)C(C[N+](=O)[O-])c1ccc(OC)c(OC)c1 (centres undefined)	0.505	x	x	x
CSc1ccc(C2=C/C(=C3/SC(=S)NC3=O)c3ccccc3O2)cc1	x	-2.7	x	x
O=C1N=c2ccccc2=C1c1c(O)[nH]c2c(C(F)(F)F)cccc12	x	-12.8	x	x
COc1ccc(Cn2nnnc2C(c2ccccc2Cl)N2CCN(C3CCCC3)CC2)cc1 (centres undefined)	-4.85*	7.2	x	0.0505*
COc1ccccc1CNCC(=O)Nc1cc(S(=O)(=O)N2CCCCCC2)ccc1Cl	x	0.9	17.0	0.0664*
Cc1noc(NS(=O)(=O)c2ccc(NC(=O)C(CC(C)C)N3C(=O)c4ccccc4C3=O)cc2)c1C (centres undefined)	x	15.8	21.8	x
Cc1ccc(C(c2nnnn2C(C)(C)C)N2CCN(C3CCCC3)CC2)cc1 (centres undefined)	-5*	-16.0	x	0.0728
COc1ccc2occ(C(=O)c3coc4ccc(O)c(CN(C)C)c34)c2c1	x	-5.6	x	0.0609*
Cc1[nH][nH]c(=O)c1C(c1ccc([N+](=O)[O-])cc1)c1c(C)[nH][nH]c1=O	x	-4.0	1.0	x
CCCCN1C(=O)/C(=C/C=C2\SCCN2C)SC1=S	-3.35*	3.0	-8.4	0.0522*
SMILES	ROMK mod	Pf gametocyte	Biofilm kill mix	ROMK retest
COCCOC(=O)c1c(C)oc2ccc(NS(=O)(=O)c3ccccc3)cc12	x	17.1	x	x
Cn1c(Cc2cccc3ccccc23)nnc1SCc1ccc([N+](=O)[O-])cc1	x	4.2	-4.2	x
O=S(=O)(c1ccccc1)N1CCNCC1	x	-4.1	x	x
Cc1cc(=O)n2ccccc2c1C#N	-0.675	-6.3	x	x
Cc1noc(C)c1COC(=O)c1cc(C)n(-c2ccccc2)c1C	x	x	x	0.0883
Cc1ccc(SCCC(=O)OCC(=O)NCC2CCCCC2)cc1	2.97*	0.0	11.0	0.0771
O=C(O)Cc1csc(-c2ccccc2)n1	0.194	6.5	12.2	x
CC1(C)CC(=O)C(C2C3=C(CC(C)(C)CC3=O)OC3=C2C(=O)CC(C)(C)C3)=C(O)C1	1.02	16.4	14.3	x
CN(Cc1ccccc1)C(=O)c1ccc(NC(=O)C2CCCN(C(=O)OC(C)(C)C)C2)cc1 (centres undefined)	x	34.4	x	x
CCOC(=O)c1c(NC(=O)C[n+]2ccc(Cc3ccccc3)cc2)sc(C)c1C	-3.81*	23.8	18.9	0.0614*
COc1ccc(C(=O)Nc2nc(N)n(-c3ccccc3)n2)cc1	2.38	-14.2	18.7	x
Cc1cccc(NC(=S)NNC(=O)c2ccc(O)cc2O)c1C	0.731	3.4	9.2	x
CCOC(=O)COc1cccc2c(=O)n(CC(=O)NCc3ccc(F)cc3)ccc12	3.13*	-25.6	26.7	0.0922
CC(=O)Cc1nsc(NC(=O)c2ccc(-c3cccc(Cl)c3)o2)n1	4.35*	-4.0	11.9	0.0819
CC(=O)c1sc(-c2ccc(F)cc2F)nc1C	x	-0.1	10.2	x
CCCCN(CC)c1nc(N)c(C#N)c(CC#N)c1C#N	-3.08*	-10.0	x	0.0553*
C[C@@H]1CC[C@H](O)/C=C/C(=O)O[C@H](C)CC[C@H](O)/C=C/C(=O)O1	x	x	22.6	x
O=C(Nc1ccc2oc(-c3ccncc3)nc2c1)c1cccs1	x	x	x	0.0803
O=Cc1ccc(-c2ccc([N+](=O)[O-])cc2Cl)o1	0.577	-19.3	12.0	x
CCCn1c(=N)n(CCOc2ccc(OC)cc2)c2ccccc21	x	-13.1	x	x
CCSc1nnc(NC(=O)NC(CC)(C(F)(F)F)C(F)(F)F)s1	-3.99*	x	x	0.058*
COC(=O)c1cnn(-c2ccccc2)c1C(OC)OC	x	4.4	-0.2	0.0751
CCc1ccc(S(=O)(=O)Nc2ccc(Br)cn2)cc1	x	4.6	x	x
CC(C)CC(NS(=O)(=O)c1ccccc1)C(=O)O (centres undefined)	0.632	17.9	x	x
Cc1ccc(NC(=S)Nc2ccc(F)cc2)c(C)c1	-0.783	x	2.5	x
SMILES	ROMK mod	Pf gametocyte	Biofilm kill mix	ROMK retest
C/C(=N\NC(=O)c1ccc(O)cc1)c1cccc(NC(=O)c2ccc(Cl)cc2)c1	x	-12.5	x	x
O=C(c1cc(Br)ccc1Cl)N1CCN(c2ccccn2)CC1	x	-14.7	x	x
CCn1cc(C(=O)O)c(=O)c2cnc(N3CCN(C(=S)NC(=O)c4ccc(Cl)cc4)CC3)nc21	0.206	x	23.4	x
Cc1oc(-c2cccc(Cl)c2)nc1CN1CCCC(C(=O)NCc2ccco2)C1 (centres undefined)	-1.46	-5.1	x	x
Cc1cccc(OCCn2c(CCCO)nc3ccccc32)c1	-2.77*	x	x	0.0588*
Cc1ccc(NC(=O)C2CC(Cl)=CCC2C(=O)O)c([N+](=O)[O-])c1 (centres undefined)	0.516	-15.4	12.7	x
COc1cc2c(-c3ccccc3)c(C)oc2cc1/C=N/NC(N)=S	x	13.2	x	x
O=C(Nc1ccc(Cl)cc1)OCc1cn(-c2ccccc2)nn1	0.277	-10.9	9.8	u
CCCCCCCCOC(=O)c1c(CSC(=N)N)n(C)c2cc(Br)c(OC(C)=O)cc12	x	22.6	14.6	u
Cc1ccc(-c2cc(=O)c3cc(F)ccc3[nH]2)cc1	0.956	x	13.2	x
COC(=O)CSc1nc(C)cc(C)c1C#N	0.577	6.4	11.4	x
COc1ccc(C(C[N+](=O)[O-])c2c(-c3ccccc3)cc3ccccn23)cc1 (centres undefined)	-3.66*	-0.9	x	0.0842
O=c1c2ccccc2nc(SCc2ccccc2)n1CC1CCCO1 (centres undefined)	x	-7.2	15.6	x
COc1cc(/C=C(\C#N)c2nc3ccc(C)cc3[nH]2)c([N+](=O)[O-])cc1OC	-1.39	-35.1	x	x
COc1ccccc1N1CCN(c2nnc(-c3ccc(F)cc3)c3ccccc23)CC1	x	-16.0	x	x
CSC1=C(C#N)C(=O)NC(c2ccccc2O)S1 (centres undefined)	-4.16*	14.2	18.8	0.0585*

Bioassay records: PubChem BioAssay, several laboratories
